Assay results published in publication PMC6830765 (Innate Immunity, 2017).

Key:
[1] = test system: IL-12; assay: IL-12 ELISA, LPS-treated SVG; assay type: cell-based, human; details: selected dose
Method in brief: (§1)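 Human microglia (CHME3) and astrocyte (SVG) lines at fourth passage, inflamed with LPS. […] IL-12 or IFN-γ released into the extracellular medium was quantified with human ELISA kits 12 and 24 h after drug treatment. Controls were inflamed untreated cells and market-drug (Disprin)-treated cells.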

[2] = test system: IFN-γ; assay: IFN-γ ELISA, LPS-treated SVG; assay type: cell-based, human; details: selected dose
Method in brief: as §1

[3] = test system: IFN-γ; assay: IFN-γ ELISA, LPS-treated CHME3; assay type: cell-based, human; details: selected dose
Method in brief: as §1

[4] = test system: IL-12; assay: IL-12 ELISA, LPS-treated CHME3; assay type: cell-based, human; details: selected dose
Method in brief: as §1

[5] = MTT assay, SVG; assay type: cell-based, human; details: human, SVG astrocyte cells
Method in brief: (§2)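 MTT (thiazolyl blue tetrazolium bromide) assay on LPS-inflamed CHME3 or SVG cells, fourth passage. […] Read-out is percent viable cells, plus a growth-inhibitory IC50 (concentration halving cell growth) for each cell line.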

[6] = test system: astrocyte (SVG) cell-line; assay: MTT assay, SVG; assay type: cell-based, human; details: Homo sapiens, Astrocyte, read-out: IC50, half concentration of druggable compound to inhibit cell growth
Method in brief: as §2

[7] = test system: human microglia (CHME3); assay: MTT assay, CHME3; assay type: cell-based; details: Homo sapiens, Microglia, read-out: IC50, half concentration of druggable compound to inhibit cell growth
Method in brief: as §2

[8] = MTT assay, CHME3; assay type: cell-based, human; details: human, CHME3 microglia cells
Method in brief: as §2

Compound: O=C(/C=C/C=C/c1ccc2c(c1)OCO2)N(CCCO[N+](=O)[O-])c1ccc(CO)cc1 [PA-3′k, 3-((2 E,4 E)-5-(benzo[d][1,3]dioxol-5-yl)-N-(4-(hydroxymethyl)phenyl)penta-2,4-dienamido)propyl nitrate]
- IL-12 quantification ([1]; 12 h after drug treatment): 88.11 ± 2.80
- IL-12 quantification ([1]; 24 h after drug treatment): 96.37 ± 2.95
- IFN-γ quantification ([2]; 12 h after drug treatment): 42.57 ± 3.58
- IFN-γ quantification ([2]; 24 h after drug treatment): 55.81 ± 2.89
- IFN-γ quantification ([3]; 12 h after drug treatment): 46.35 ± 3.58
- IFN-γ quantification ([3]; 24 h after drug treatment): 54.86 ± 3.41
- IL-12 quantification ([4]; 12 h after drug treatment): 81.68 ± 4.00
- IL-12 quantification ([4]; 24 h after drug treatment): 101.88 ± 5.22
- viability at 24 h [5]: 89.1 ± 1.96%
- IC50 [6]: 0.0679 µg/mL
- IC50 [7]: 0.0678 µg/mL
- viability at 24 h [8]: 86.1 ± 2.57%
